Source: the RNAGym collection of RNA variant scans (doi:10.1126/science.aae0568)
Variants at the floor of the assay were thinned out.

B1: tRNA (parent)
chain: GUUCCGUUGGCGUAAUGGUAACGCGUCUCCCUCCUAAGGAGAAGACUGCGGGUUCGAGUCCCGUACGGAACG

Variants of: B1
Experiment: yeast fitness relative to wild type (ratio to wild type); higher = fitter; tRNA-Arg(CCU), competitive growth, 37 C, YPD
In short: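 Genotype frequency changes were the basis for Darwinian fitness relative to wild type. The frequencies came from 100-nucleotide paired-end sequencing of gene amplicons from the start population and each end population of pooled yeast strains with tRNA-Arg(CCU) gene variants at the native locus. Competition ran in YPD at 37°C for 24 hours in six replicates, genotypes needed ≥ 100 starting reads, and estimates < 0.5 were set to 0.5.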

Row | Variant | yeast fitness
1 | GUACCGUUGGCGUAAUGGUAACGCGACUCCCUCUUAAGGAGAAGACGGCGGGUUCGAGUCCCGAACGGAACG | ≤ 0.5
2 | GUCCCGUUGGCGUAAUGGUCACCCGUCUCCCUCCUAAGGAGAAGACUGCGGGUUCGAGUCCCGUACGGAACG | ≤ 0.5
3 | GUCCCGUUGGCGUAAUGGUAACGCGUCUCCCUCCUAAGGGGAAGAAUGCGGGUUCGAGUCCCGUACGGCACG | 0.706
4 | GUCCCGUUGGCGUAGUGGUAACGCGUCUACCUCCUAAGGUGAAGACUGCGGGUUGGAGUCGCGUACGGAACG | ≤ 0.5
5 | GUACCGUUGGCGUAAUGGAAACGCGUCUCCCUUCUAAGGAGAAGACUGCGGCUUCGAGUCCCGUGCGGAACG | ≤ 0.5
6 | GUCCCGUUGGCGUAGUGGUAACGCGUCUCGCUCCUAAGGAGAAGACUGCGGGUUCAAGUCCCCUACAGAACG | ≤ 0.5
7 | GUACCGUUGGCGUAAUGGUAACGCGUCUCCCGCCUAAGGAGAAGACUGCGGGUUCGAGUCCCCUAUGGAACG | ≤ 0.5
8 | GUCCCGUUGGCGUAAUGGUAUCGCGUCUCCCUCCUAAGGAGAAGACUGCCGGUUCGAGUCCCGUUCGGAACG | ≤ 0.5
9 | GUCCCGUUGGCGUAAUGGUUACGCGUCUCCCUCCUAAGGAGAAGACUGCGGGUUCGAGUCCCGUACGGCACG | 0.749
10 | GUACCGUUGGCGUAAUGGUAACGCGCCUCCCUCCUAAGGAGACGACUGCGGGUUCGAGUCCCGUACGGAUCG | ≤ 0.5
11 | GUACCGUUGGCGUAAUGGUAACGCGUCUCCCUCCAAAGGAGAAGACUGCGGGUUCGAGUCCCGUACGGAACG | 0.658
12 | GUCCCGUUGGCGUACUGGUAACGCGUCUCCCUCCUCAGGAGAAGACAGCGGGUUCGAGUCCGGUACGGAACG | ≤ 0.5
13 | GUACCGUUGGCGUAAUGGUAACGCGCCUCCCUCCUAAGGAGAAGACUGCGGGCUCGAGUCCCGUACGGAACG | ≤ 0.5
14 | GUACCGUUGGCGUAAUGGAAACGCGUCUCCCUCCUAAGGAGUACACUGCGGGUACGAGUCCCGUACGGAACG | ≤ 0.5
15 | GUCCCGUUGGCGUAAUGGUAGCGCGUCUCCCUCGUAAGGAGAAGACUGCGGGUUCGAGUCCCGUACGGCACG | ≤ 0.5
16 | GUACCGUUGGCGUAAUGGUAACGCGUCUCCCGCCUAAGGAGAAGACUGCGGGUUCAAGUCCCGUACGUUACG | ≤ 0.5
17 | GUCCCGUUGGCGUGAUGGUAACGAGUCUCCCUCCUAAGGAGAAAACUGCGGGUUCGAGUCCCGUCCGGAACG | ≤ 0.5
18 | GUCCCGUUGGCGUUAGGGAAACGCGUCUCCCUCCUAAGGAGGAGACUGCGGGUUCGAGUCGCGUACGGAACG | ≤ 0.5
19 | GUACCGUUGGCGUAAUGGAAACGCGUCUCCCUCCUAAGGAGAAGAAUGCGGGUUCAAGUCCCGUACGGAACG | 0.564
20 | GUCCCGUUGGCGUAAUGGUAACGCGUCUCCCUCCUUAGGAGAAGACUGCGGGUUCGAGUCCUGUACGGAACG | 0.553
21 | GUCCCGUUGGCGUAAUGGUUACGCGUCUCCCUCCUAAGGAGAAGACUGCGGGUUCGAGUCCCGUACGGACCG | 0.59
22 | GUACCGUUGGCGUAAUGGUAACGCGACUCCCUCCUAAGGAGAAGACUGCGGGUUCGACUCCCAUACGGAACG | ≤ 0.5
23 | GUCCCGUUGGCGUACUGGUGACGCGUCUCCCUCCUAAGGAGAAGACUGCGGGUUCGAGUCCCGUACGGAACG | ≤ 0.5
24 | GUACCGUUGGCGUAAUGGUAACGCGUCACCCUCCUAAGGAGAAGACUGCGGGUUCGAGUCCCGUACGGAACG | 0.865
25 | GUCCCGUUGGCGUACUCGUAACGAGUCUCCUUCCCAAGGAGAAGACUGCGGGUUCGAGUCCCGUACGAAACG | ≤ 0.5

Row | Variant | yeast fitness
26 | GUACCGUUGGCGUAAUGGUAACGCGCCUCCCUCCUAAGGAGAAGACUGCGGGUUCGAGCCCCGUACGGAACG | ≤ 0.5
27 | GUCCCGUUGGCGUAAUGGUCACGCGUCUCCCUCCUAAGGAGAAGAUUGCGGGUUCGAGUCCCGUACGGAACG | 1.06
28 | GUACCGUUGGCGUAAUGGUAACGCGUCUCCCUCCUAAGGAGAAGACUGCGGGCCCGAGUCCCGUACGGAACG | ≤ 0.5
29 | GUACCGUUGGCGUAAUGGCAACGCGUCUACCUCCUUAGGAGAAGACUGCGGGUUCGAGUCCCGUACGGAACG | ≤ 0.5
30 | GUACCGUUGGCGUAAUGGCAACGUGUCUCCCUCCUAGGGAGAAGACUGCGGGUUCGAGUGCCGUACGGAACG | ≤ 0.5
31 | GUCCCGUUGGCGUUAUGGUCACGGGUCUCCCUCCUAAGGAGAAGACUGCGGGUUUGAGUCCCGUACGGCACG | ≤ 0.5
32 | GUACCGUUGGCGUAAUGGAAACGCGUCUCCCUACUAAGGAGAAGACUGUGGAUUCGAGUCCCGUACGGAACG | ≤ 0.5
33 | GUCCCGUUGGCGUAAUGGUGACGCGUCUCCCUCCUAAGGAGAAGACUGCGGGUUCGAGUCCCGUACGGAACG | 0.917
34 | GUCCCGUUGGCGUAAUGGUAACGCGUCUCCCUCCUAGGGAGAAGACUGCGGGUUCGAGUCCCGUACGGAUCG | 0.568
35 | GUACCGUUGGCGUAAUGGUAACGCGUCUCCCACCUAAGGAGAAGACUGCGGGUUCGAGUCCCGUACGGAACG | 0.74
36 | GUCCCGUUGGCGUAUUGGUAACGCGUCUCUCUCCUAAGGAGAAGACUGCGGGUUCGAGUCCCGUACGGAACG | 0.57
37 | GUCCCGUUGGCGUCAUGGUAACGCGUCUCCCUCCUAAGGAGAAGCCUGCGGGUUCGAGUCCCGUCCGGAACG | ≤ 0.5
38 | GUCCCGUUGGCGUAAUGGUAACGCGUCUCCCUCCUACGGAGAAGACUGGGGGUUCGAGUCCCGUACGGAACG | ≤ 0.5
39 | GUACCGUUGGCGUAAUGGUAACGCGUCUCCCUCCUAAGGAGAAGACUGCGGGCUCGAGUCCCGUACGGAACG | 0.668
40 | GUCCCGUUGGCGUACUGGUAACGCGUCUCCCUCCUUAGGAGAAGACUGCGGGUUCGAGUCCCGUACGGAACG | ≤ 0.5
41 | GUCCCGUUGGCGUGAUGGUAACGCGUCUCUCUCCUAAGGAGAAGCGUGCGGGUUCGAGUCCCGUACGGCACG | ≤ 0.5
42 | GUACCGUUGGCGUAAUGGAAACGCGUCUCCCUCCUAAGGAGAAGACUGCGGGUUCGACUCCCGUACGGAACG | 0.675
43 | GUACCGUUGGCGUAAUGGUAACGCGUCUCCCUCCUAAGGAGAAGACUGCGGGUACCAGUCCCGUACGGAACG | 0.767
44 | GUCCCGUUGGCGUAAUGGUAACGCGUCUCCCUCCUCAGGAGACGACUGCGGGUUCGAGUCCCGUACGGCACG | ≤ 0.5
45 | GUCCCGUUGGCGUAAUGGUAUCGCGUCUCCCUCCUAAGGAGAAGACUGCGGGUUCGAGUCCCGUACGGAACG | 0.642
46 | GUACCGUUGGCGUAAUGGUAACGCGGCUCCCUCCUAAGGAGAAGACUGCGGGUUCGAGUCCCGUAUGGAACG | ≤ 0.5
47 | GUCCCGUUGGCGUAAUGGUAACGCGUCUCCCUCCUAAGGAGAAGACUGCGGGUUCGAGUCCCGUACGGAACG | 0.996
48 | GUCCCGUUGGCGUACUGGUAACGCGUCUCCCUCCUAAGGAGAAGACUGCGGGUUCGAGUCCCGUACGGAACG | 0.695
49 | GUCCCGUUGGCGUAAUGGUACUGCGUCUCCUUUCUAAGGAGAAGACUGCGGGUUCGAGUCCCGUACGGAACG | ≤ 0.5
50 | GUCCCGUUGGCGUGAUGGUAAAGCGUGUCCCUCCUAAGCAGAAGACUGCGGGUUCGAGUCCGGUACGGAACG | ≤ 0.5

Row | Variant | yeast fitness
51 | GUCCCGUUGGCGUAAUGGUAACGCGUCUCCCUCCUAGGGAGCAGACUGCGGGUUCGAGUCCCGUCCGGCACG | ≤ 0.5
52 | GUCCCGUUGGCGUAAUGGUAUCGCGUCUCCCUCCUAGGGAGAAAACUGCGGGUUCGAGUCCCAUACGGAACG | ≤ 0.5
53 | GUCCCGUUGGCGUAAUGGUAACGCGUCUCCCUCCUAUGGAGAAGACUGCGGGUUCGAGUCCCGUACGGAACG | 0.806
54 | GUCCCGUUGGCGUAAUGGUAACGCGUCUCCCUCCUAGGGAGAAGACUGCGGGUUCGAGUCCCGUACGGAACG | 0.784
55 | GUCCCGUUGGCGUAAUGGUAUCGCGUCUCCCUCCUAAGGAGAAGACUGCGGGUUCGAGUCCCGUAGGGAACG | ≤ 0.5
56 | GUCCCGUUGGCGUAAUGGUUACGCGUCUCGCUUCUAAGGAGAAGACUGCGGGUUCGACUCCCGUACGGAACG | ≤ 0.5
57 | GUCCCGUUGGCGUAUGGGAAACGCGUCUCCCUCCUAAGGAGACGACUGCGGGUUCGUGUCCCGUACGGAACG | ≤ 0.5
58 | GUCCCGUUGGCGUAAUGGUAGCGCGUCUCACUGCUAAGGAGAAGACUGCGGGUUCGAGACCCGUAUGGAACG | ≤ 0.5
59 | GUACCGUUGGCGUAAUGGUAACGCGUCUCCCUCCCAAGGAGAAGACUGCGGGUUCGCGUCCCGUACGGAACG | ≤ 0.5
60 | GUCCCGUUGGCGUAAUGGUAGCGCGUCUGCCUCCUAAGGAGAAGACUGCGGGUUCGAGUCCCGUACGGAACG | ≤ 0.5
61 | GUCCCGUUGGCGUAAUGGUAACGCGUCUCCCUCCUAAGGGGAAGAAUGCGGGUUCGAGUCCCGUGCGGAACG | 0.763
62 | GUCCCGUUGGCGUAAUGGUAACGCGUCUCCCUCCUGAGGAGAAGACUGCGGGUUCGAGUCCCGUACGGAACG | 0.91
63 | GUACCGUUGGCGUAAUGGUAACGCGUCUCCCUCCAAAGGAGCAGACUGCGGGUUCGAGUCCCGUACGGAACG | 0.629
64 | GUCCCGUUGGCGUGAUGGUAACGCGUCUCCCUCCUAAGGAGAAGACUGCGGGUUCGAGUCCCGUACGGAACG | 0.917
65 | GUCCCGUUGGCGUUAUGGUAACGCGUCUCCCUCCUAAGGAGAAGACUGCGGGUUCGAGUCCCGUACGGAACG | 0.639
66 | GUCCCGUUGGCGUAAUGGUAACGCGUCUCCCUCCUACGGAGAAGACUGCGGGUUCGGGUCCCGUACGCAACG | ≤ 0.5
67 | GUCCCGUUGGCGUAAUGGUGACGCGUCUCCCUUCUAAGGGGAAGACUGCGGGUUCGAGUCCGGUACGGAUCG | ≤ 0.5
68 | GUCCCGUUGGCGUAUCGGUAACGCGUCUCCCUCUUAAGGAGAGGACUGCGGGUUCGAGUCCCGUACGGAACG | ≤ 0.5
69 | GUCCCGUUGGCGUCAUGGUAGUGCGUCUCCCUCCUAUGGAGAAGACUGAGGGUUCGAGUGCCGUACGGAACG | ≤ 0.5
70 | GUCCCGUUGGCGUAAUGGUUACGCGUCUCCCUCCUAAGGAGAAGACUGCGGGUUCGAGUCCCGUACGUGACG | 0.99
71 | GUCCCGUUGGCGUACUGGUAACGCGUCUCCCUCCUAAAGAGAAGACUGCGGGUACGUGUCCCGUACGGAACG | ≤ 0.5
72 | GUCCCGUUGGCGUAAUGGUAUCGCGUCUCCCUCCUAAGGAGAAGACUGCGGGUUCGAGUCCCGUACGGUACG | 0.537
73 | GUACCGUUGGCGUAAUGGGAACGCAUCUCCCUCCUAAGGAGAAGACUGCGGGUUCGAGUCCCGUACAGAACG | 0.56
74 | GUCCCGUUGGCGUAAUGGUGACGCGUCUCCCUCCUAAGGAGAAGACUGCGGGUUCGAGCCCCGUACGGCACG | 0.79
75 | GUCCCGUUGGCGUAAUGGUAACGCGUCUCCCUCCUUAGAAGAAGACUGCGGAUUCGAGUCCCGUACGGAACG | ≤ 0.5
